These results are taken from ChEMBL document CHEMBL4428077, “Synthesis and Biological Evaluation of N-((1-(4-(Sulfonyl)piperazin-1-yl)cycloalkyl)methyl)benzamide Inhibitors of Glycine Transporter-1” (J Med Chem, 2016).

The target in data set [1] is Voltage-gated inwardly rectifying potassium channel KCNH2 (Homo sapiens, UniProt Q12809). The data set can be described thus: Inhibition of human ERG channel expressed in HEK293 cells by patch clamp assay. The format is cell-based. The method in brief: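 PatchXpress patch-clamp on HEK293 cells stably expressing hERG. Five-point concentration-response, n = 3.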
Chain of Voltage-gated inwardly rectifying potassium channel KCNH2 (Q12809 whole entry): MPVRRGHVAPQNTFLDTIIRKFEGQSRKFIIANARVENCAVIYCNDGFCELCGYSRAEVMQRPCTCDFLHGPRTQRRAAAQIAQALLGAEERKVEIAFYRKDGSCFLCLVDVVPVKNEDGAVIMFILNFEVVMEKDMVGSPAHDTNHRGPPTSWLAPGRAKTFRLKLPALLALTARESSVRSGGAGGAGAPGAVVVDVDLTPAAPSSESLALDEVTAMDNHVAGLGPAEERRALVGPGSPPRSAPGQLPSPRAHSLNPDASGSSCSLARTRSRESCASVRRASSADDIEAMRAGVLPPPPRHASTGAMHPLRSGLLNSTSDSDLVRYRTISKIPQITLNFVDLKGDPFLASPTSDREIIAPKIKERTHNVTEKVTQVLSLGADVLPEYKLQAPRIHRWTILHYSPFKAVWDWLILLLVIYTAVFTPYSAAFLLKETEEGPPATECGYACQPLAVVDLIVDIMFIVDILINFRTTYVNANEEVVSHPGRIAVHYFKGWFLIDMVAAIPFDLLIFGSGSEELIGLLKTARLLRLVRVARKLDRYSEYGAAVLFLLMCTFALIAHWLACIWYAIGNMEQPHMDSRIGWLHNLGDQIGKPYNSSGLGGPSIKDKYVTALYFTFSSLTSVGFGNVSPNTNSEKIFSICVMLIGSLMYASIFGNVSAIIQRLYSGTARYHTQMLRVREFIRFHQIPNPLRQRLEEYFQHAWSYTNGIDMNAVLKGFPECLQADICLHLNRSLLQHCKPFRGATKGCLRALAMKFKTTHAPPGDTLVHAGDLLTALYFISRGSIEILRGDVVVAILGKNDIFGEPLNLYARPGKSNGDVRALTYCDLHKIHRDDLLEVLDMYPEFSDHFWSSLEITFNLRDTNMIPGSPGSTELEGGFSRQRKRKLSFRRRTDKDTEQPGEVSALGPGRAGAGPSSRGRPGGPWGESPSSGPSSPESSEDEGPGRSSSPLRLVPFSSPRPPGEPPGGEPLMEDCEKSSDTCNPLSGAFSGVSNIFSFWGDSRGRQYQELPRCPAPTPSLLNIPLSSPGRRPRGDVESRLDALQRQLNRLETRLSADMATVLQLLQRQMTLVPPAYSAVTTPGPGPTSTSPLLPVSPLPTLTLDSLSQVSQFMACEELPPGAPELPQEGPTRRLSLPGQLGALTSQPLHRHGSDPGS
In general terms: The patch-clamp technique gives a direct electrical read-out from membranes.

Data set [2] can be described thus: Protein binding in human plasma. The format is ADME, cell-free. The following applies: read-out: PPB (converted).
A short description of data set [3]: Apparent permeability from basolateral to apical side in human Caco2 cells. Type of data set: ADME, cell-based. The following applies: Caco-2. The method in brief: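 Caco-2 monolayer permeability measured in both the A-to-B and B-to-A directions and reported as P_app (×10⁻⁶ cm/s).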
On the technique in general: Passage across Caco-2 layers is used to estimate intestinal permeability.

Data set [4] is described as follows: Cmax in Sprague-Dawley rat plasma at 10 mg/kg, po administered as single dose by LC-MS/MS analysis. Set-up: dose 10 mg/kg, route oral. The format is ADME, organism-based. The method in brief: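 Single-dose PK in drug-naive adult male Sprague−Dawley rats, n = 3 per group: 3.1 μmol/kg IV in 5% DMSO/10% Solutol in saline (5 mL/kg), or 15.7 μmol/kg PO in 5% Solutol/10% Captisol in 25 mM PBS, pH adjusted to 2 with HCl. Plasma parameters reported as mean ± SD.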

Data set [5] is described as follows: Cmax in cynomolgus monkey plasma at 5 mg/kg, po by LC-MS/MS analysis. The format is ADME, organism-based, Macaca fascicularis. Set-up: dose 5 mg/kg, route oral. The method in brief:
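Single-dose PK in female cynomolgus monkeys, n = 3 per group: 1.5 μmol/kg IV in 5% DMSO/10% Solutol in saline, pH 6.5 (2 mL/kg), or 7.8 μmol/kg PO in 5% Solutol in 20% Captisol, 25 mM PBS, pH 2 (5 mL/kg). Plasma parameters reported as mean ± SD.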

A short description of data set [6]: Volume of distribution at steady state in cynomolgus monkey at 1 mg/kg, iv or 5 mg/kg, po measured up to 12 or 24 hrs post dose by LC-MS/MS analysis. The format is ADME, organism-based, Macaca fascicularis. The following applies: in vivo, read-out: Vdss. The method in brief:
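Three female cynomolgus monkeys per group, single dose: IV 1.5 μmol/kg in 5% DMSO/10% Solutol in saline, pH 6.5 (2 mL/kg), or PO 7.8 μmol/kg in 5% Solutol in 20% Captisol, 25 mM PBS, pH 2 (5 mL/kg). Parameters come from plasma concentration–time data; mean ± SD.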

Data set [7] can be described thus: Drug level in po dosed Sprague-Dawley rat brain measured 2 hrs post dose by LC-MS/MS analysis. The format is ADME, organism-based. The following applies: in vivo.
Data set [8] in a line: Drug level in po dosed Sprague-Dawley rat CSF measured 2 hrs post dose by LC-MS/MS analysis. Type of data set: ADME, organism-based, Cerebrospinal fluid. Conditions: in vivo.
Data set [9] relates to Cynomolgus monkey. The data set can be described thus: In vivo inhibition of glycine transporter-1 in po dosed cynomolgus monkey assessed as increase in CSF glycine level measured up to 24 hrs post dose by LC-MS/MS analysis. Type of data set: functional, Macaca fascicularis. The method in brief: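 Cynomolgus monkeys, n = 3 per group, given oral doses of 0.4, 1.5, 4.7 or 15.7 μmol/kg. Vehicle was 5% Solutol / 20% Captisol in 25 mM PBS, pH 2. CSF (about 0.30 mL) was drawn through subcutaneous ports with a sterile Huber needle predose and at 0.5, 1, 2, 3, 4, 8, 12 and 24 h. Matched blood was taken at each time. Mean ± SD.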

Data set [10] in a line: Drug level in cynomolgus monkey plasma at 3 mg/kg, po measured at 2 hrs post dose by LC-MS/MS analysis. Type of data set: ADME, organism-based, Macaca fascicularis.
Data set [11] can be described thus: Drug level in cynomolgus monkey plasma at 10 mg/kg, po measured at 3 hrs post dose by LC-MS/MS analysis. The format is ADME, organism-based, Macaca fascicularis.
Data set [12] in a line: Drug level in cynomolgus monkey plasma at 10 mg/kg, po measured at 12 hrs post dose by LC-MS/MS analysis. The format is ADME, organism-based, Macaca fascicularis. The method in brief: (§1)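 Cynomolgus monkeys (n = 3/group) fitted with subcutaneous CSF ports were dosed orally at 0.4−15.7 μmol/kg in 5% Solutol plus 20% Captisol in 25 mM PBS, pH 2. CSF (about 0.30 mL) and blood were sampled predose and at 0.5, 1, 2, 3, 4, 8, 12 and 24 h. Quantitation limit 1.0 ng/mL; mean ± SD.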

The nature of data set [13]: Drug level in cynomolgus monkey CSF at 10 mg/kg, po measured at 0.5 hr post dose by LC-MS/MS analysis. The format is ADME, organism-based, Macaca fascicularis, Cerebrospinal fluid. The following applies: read-out: Drug uptake. The method in brief: as §1
Data set [14] can be described thus: Drug level in cynomolgus monkey CSF at 10 mg/kg, po measured at 2 hrs post dose by LC-MS/MS analysis. Type of data set: ADME, organism-based, Macaca fascicularis, Cerebrospinal fluid. The following applies: read-out: Drug uptake. The method in brief:
as §1

Data set [15] concerns Rattus norvegicus. The data set can be described thus: In vivo inhibition of glycine transporter-1 in Sprague-Dawley rat assessed as CSF glycine level at 30 mg/kg, po measured 2 hrs post dose by LC-MS/MS analysis relative to control. The format is functional. Set-up: scale not given: the % may be the effect or the level left. The method in brief: (§2)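 Drug-naive Sprague-Dawley rats, n = 5 per group, given acute oral doses of 0.4-160.9 μmol/kg (0.3-100 mg/kg). Vehicle was Solutol 5% in 20% Captisol / 25 mM PBS, pH 2. Killed 2 h post-dose. CSF glycine was quantified by LC-MS/MS with a deuterated-glycine standard and expressed as % vehicle control, mean ± SEM. Two-way ANOVA with Tukey test.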

In data set [16] the test system is Rattus norvegicus. In words: In vivo inhibition of glycine transporter-1 in Sprague-Dawley rat assessed as CSF glycine level at 100 mg/kg, po measured 2 hrs post dose by LC-MS/MS analysis relative to control. The format is functional. Set-up: scale not given: the % may be the effect or the level left. The method in brief: as §2
Data set [17] deals with Rattus norvegicus. The data set can be described thus: In vivo inhibition of glycine transporter-1 in Sprague-Dawley rat assessed as CSF glycine level at 10 mg/kg, po qd for 5 days measured 2 hrs post last dose by LC-MS/MS analysis relative to control. Type of data set: functional. Set-up: scale not given: the % may be the effect or the level left. The method in brief:
(§3)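 Drug-naive Sprague-Dawley rats, n = 5 per group, dosed orally once daily for 5 days with vehicle or 1.6, 4.8 or 16.1 μmol/kg. Vehicle was 5% Solutol / 20% Captisol in 25 mM PBS, pH 2. Killed 2 h or 48 h after the last dose. CSF glycine was expressed as % of vehicle control (vehicle 2 h post last dose), mean ± SEM. Two-way ANOVA with Tukey test.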

Data set [18] in a line: Drug level in Sprague-Dawley rat CSF at 3 mg/kg, po qd for 5 days measured 2 hrs post last dose by LC-MS/MS analysis. The format is ADME, organism-based, Cerebrospinal fluid. Conditions: read-out: Drug uptake. The method in brief:
(§4)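 Drug-naive Sprague−Dawley rats (n = 5/group) were dosed orally once daily for 5 days in 5% Solutol plus 20% Captisol in 25 mM PBS, pH 2, and sacrificed 2 h after the last dose. Drug was measured in CSF, brain and plasma; mean ± SEM.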

A short description of data set [19]: Drug level in Sprague-Dawley rat plasma at 3 mg/kg, po qd for 5 days measured 2 hrs post last dose by LC-MS/MS analysis. The format is ADME, organism-based. The method in brief:
as §4

Data set [20] has as its system Rattus norvegicus. In words: In vivo inhibition of glycine transporter-1 in Sprague-Dawley rat assessed as increase in CSF glycine level at 1 to 10 mg/kg, po qd for 5 days measured 48 hrs post last dose by LC-MS/MS analysis. The format is functional, organism-based. The method in brief:
as §3

Data set [21] is described as follows: Toxicity in Sprague-Dawley rat assessed as gross behavioral abnormality at 1 to 10 mg/kg, po qd for 5 days. The format is organism-based. Conditions: in vivo, 120 h. The method in brief: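 Drug-naive Sprague–Dawley rats (n = 5/group) were dosed orally once daily for 5 days at 1.6, 4.8 or 16.1 μmol/kg in 5% Solutol/20% Captisol in 25 mM PBS, pH 2.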
Data set [22] in a line: Toxicity in Sprague-Dawley rat assessed as gross behavioral abnormality at 0.3 to 100 mg/kg, po. Type of data set: organism-based. The following applies: in vivo. The method in brief:
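Drug-naive Sprague–Dawley rats (n = 5/group) received a single oral dose of 0.4–160.9 μmol/kg in 5% Solutol plus 20% Captisol in 25 mM PBS, pH 2, and were watched for gross behavioral abnormalities until sacrifice at 2 h.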

Calls of active or inactive are those of the source. No cut-off for these calls is given here.

In general, IC50 refers to the concentration that inhibits the measured activity by half. The Papp B→A is how fast a substance crosses the layer from the basolateral side. A word on the Cmax: it is the peak of the concentration-time curve. `CC(NC(=O)c1ccc(C(F)(F)F)cc1Cl)C1(N2CCN(S(=O)(=O)c3cn(C)nn3)CC2)CCC(F)(F)CC1.Cl` (single isomer, unassigned; (+)) came in with an IC50 in data set [1] of 20.2 µM. Further, in [2], the fraction unbound was 0.12. Further, the basolateral-to-apical permeability (Papp B→A) in [3] turned out to be 474 nm/s. In addition, the Cmax in data set [4] is 0.352 µg/mL; in [5], 0.105 µg/mL. The Vd in data set [6] was 1.93 L/kg. For the same compound, the Drug uptake entry in data set [7] and in data set [8] was “Dose-dependent effect” in each case. In data set [9], the ED200 lay in the range of 4.7 to 15.7 µmol/kg. Besides, the concentration at 2 h in [10] is 0.0036 µg/mL; in data set [14] it was 0.0113 µg/mL. Also, the concentration at 3 h in data set [11] turned out to be 0.205 µg/mL. The concentration at 12 h in data set [12] is 0.135 µg/mL. For the same compound, the concentration at 0.5 h in data set [13] worked out at 0.0018 µg/mL.
On to `Cl.Cn1cc(S(=O)(=O)N2CCN(C3(CNC(=O)c4ccc(C(F)(F)F)cc4Cl)CCC(F)(F)CC3)CC2)nn1`, for which the Activity in [15] was 317.2%; in [16], 329.1%; in data set [17] it was 315%; in data set [21], “Non-Toxic”; in data set [22], “Non-Toxic”. Also, the concentration at 2 h came to 0.0011 µM in data set [18] and 0.122 µM in data set [19]. Moreover, in data set [20], the inhibition entry is “inactive”.
